Source: ChEMBL document CHEMBL4354826, “Structure-Based Discovery of SD-36 as a Potent, Selective, and Efficacious PROTAC Degrader of STAT3 Protein” (J Med Chem, 2019)
Active and inactive are the calls of the source. The calls are words filed in the database; no cut-off is given here.

Legend:
SU-DHL-1 = assay: Antiproliferative activity against human SUDHL1 cells assessed as reduction in cell viability incubated for 4 days by cell-titer glo luminescent assay; type: functional, cell-based; settings: SU-DHL-1, 96 h
Method in brief: (§1)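 Viability assay: cells incubated with serially diluted compounds for 4 days, viability read by CellTiter-Glo luminescence; IC50 from concentration–response.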

Mus musculus = assay: In vivo degradation of STAT3 in CD1 mouse at 25 mg/kg, iv measured upto 48 hrs by Western blot analysis; type: functional, organism-based
Method in brief: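 Female CD-1 mice given a single intravenous dose in 10% PEG400 + 90% PBS, or vehicle. Euthanized at set time points. Spleen harvested and lysates immunoblotted for STAT3.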

[1] = biological target: T1, Protein cereblon/Signal transducer and activator of transcription 3 (Homo sapiens, UniProt P40763+Q96SW2); assay: Protac activity at CRBN/STAT3 in human MOLM16 cells assessed as degradation of STAT3 incubated for 4 hrs by Western blot analysis; type: cell-based
Method in brief: (§2)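 Molm-16 cells treated 4 h with serially diluted compound. Lysates immunoblotted (SDS–PAGE, PVDF, 5% blocker/TBST, chemiluminescence) for total STAT3 and pSTAT3 Y705. DC50 taken as the concentration reducing total STAT3 by 50%.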
Target sequence in this assay (P40763 whole entry): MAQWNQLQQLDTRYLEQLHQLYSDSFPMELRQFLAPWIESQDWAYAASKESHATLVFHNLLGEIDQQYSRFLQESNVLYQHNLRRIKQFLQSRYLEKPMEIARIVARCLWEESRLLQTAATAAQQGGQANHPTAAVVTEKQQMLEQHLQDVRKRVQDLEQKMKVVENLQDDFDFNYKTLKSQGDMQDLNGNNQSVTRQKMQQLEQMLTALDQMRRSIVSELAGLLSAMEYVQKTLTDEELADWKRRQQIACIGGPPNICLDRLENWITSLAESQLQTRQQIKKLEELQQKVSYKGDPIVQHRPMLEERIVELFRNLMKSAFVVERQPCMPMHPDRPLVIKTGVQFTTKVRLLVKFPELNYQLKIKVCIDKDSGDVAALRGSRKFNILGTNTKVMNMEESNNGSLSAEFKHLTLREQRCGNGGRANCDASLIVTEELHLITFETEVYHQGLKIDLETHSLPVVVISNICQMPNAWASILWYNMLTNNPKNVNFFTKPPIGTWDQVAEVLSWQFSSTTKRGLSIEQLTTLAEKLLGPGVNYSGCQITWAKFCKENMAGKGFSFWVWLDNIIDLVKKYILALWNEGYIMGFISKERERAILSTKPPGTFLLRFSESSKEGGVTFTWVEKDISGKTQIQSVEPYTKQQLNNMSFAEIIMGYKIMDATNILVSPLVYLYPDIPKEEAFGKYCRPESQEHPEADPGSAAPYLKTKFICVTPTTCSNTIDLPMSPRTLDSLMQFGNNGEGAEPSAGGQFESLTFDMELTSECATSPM
Target sequence in this assay (Q96SW2 whole entry): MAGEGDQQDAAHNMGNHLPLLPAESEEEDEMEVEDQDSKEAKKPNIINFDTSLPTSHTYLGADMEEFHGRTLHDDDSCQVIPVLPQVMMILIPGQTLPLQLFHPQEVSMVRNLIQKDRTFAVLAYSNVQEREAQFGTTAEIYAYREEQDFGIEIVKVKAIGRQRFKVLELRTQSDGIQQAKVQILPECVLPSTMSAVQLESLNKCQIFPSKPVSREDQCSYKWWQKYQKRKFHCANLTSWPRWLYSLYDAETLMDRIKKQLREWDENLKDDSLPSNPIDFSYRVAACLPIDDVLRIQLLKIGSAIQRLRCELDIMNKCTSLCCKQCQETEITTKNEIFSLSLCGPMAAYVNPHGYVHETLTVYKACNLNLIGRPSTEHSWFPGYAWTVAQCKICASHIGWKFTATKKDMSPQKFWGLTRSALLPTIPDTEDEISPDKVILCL

[2] = Antiproliferative activity against human MOLM16 cells assessed as reduction in cell viability incubated for 4 days by cell-titer glo luminescent assay; type: functional, cell-based; settings: MOLM16, 96 h; method in brief: as §1
[3] = biological target: T1, Protein cereblon/Signal transducer and activator of transcription 3; assay: Protac activity at CRBN/STAT3 in human SUDHL1 cells assessed as degradation of STAT3 incubated for 16 hrs by Western blot analysis; type: cell-based
Target sequence in this assay (P40763 whole entry): as the sequence (P40763 whole entry) above
Target sequence in this assay (Q96SW2 whole entry): as the sequence (Q96SW2 whole entry) above

[4] = biological target: T2, Signal transducer and activator of transcription 3 (Homo sapiens, UniProt P40763); assay: Binding affinity to STAT3 (unknown origin)
[5] = biological target: T3, Protein cereblon/Signal transducer and activator of transcription 5B (Homo sapiens) (UniProt P51692+Q96SW2); assay: Protac activity at CRBN/STAT5B in human SUDHL1 cells assessed as degradation of STAT5B at 10 uM incubated for 18 hrs by Western blot analysis; type: cell-based
Method in brief: (§3)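 SU-DHL-1 cells treated 18 h with test compound at 0.01–10 μM, or control compounds at 10 μM. Lysates separated by SDS–PAGE, transferred to PVDF, blocked 1 h in 5% blocker/TBST, probed for each STAT protein, and detected by chemiluminescence.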

[6] = biological target: T1, Protein cereblon/Signal transducer and activator of transcription 3; assay: Protac activity at CRBN/STAT3 in human MOLM16 cells assessed as degradation of STAT3 at 10 uM incubated for 4 hrs by Western blot analysis; type: cell-based
Method in brief: (§4)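 Molm-16 cells treated 4 h with test compound at 0.01–10 μM, or control compounds at 10 μM. Lysates separated by SDS–PAGE, transferred to PVDF, blocked 1 h in 5% blocker/TBST, probed for each STAT protein, and detected by chemiluminescence.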

[7] = biological target: T1, Protein cereblon/Signal transducer and activator of transcription 3; assay: Protac activity at CRBN/STAT3 in human MOLM16 cells assessed as degradation of phosphorylated STAT3 Y705 at 1 uM incubated for 4 hrs by Western blot analysis; type: cell-based; method in brief: as §2
[8] = biological target: T1, Protein cereblon/Signal transducer and activator of transcription 3; assay: Protac activity at CRBN/STAT3 in human SUDHL1 cells assessed as degradation of STAT3 at 10 uM incubated for 18 hrs by Western blot analysis; type: cell-based; method in brief: as §3
[9] = biological target: T4, Protein cereblon/Signal transducer and activator of transcription 2 (Homo sapiens) (UniProt Q96SW2+P52630); assay: Protac activity at CRBN/STAT2 in human SUDHL1 cells assessed as degradation of STAT2 at 10 uM incubated for 18 hrs by Western blot analysis; type: cell-based; method in brief: as §3
[10] = biological target: T5, Protein cereblon/Signal transducer and activator of transcription 1-alpha/beta (Homo sapiens) (UniProt P42224+Q96SW2); assay: Protac activity at CRBN/STAT1 in human SUDHL1 cells assessed as degradation of STAT1 at 10 uM incubated for 18 hrs by Western blot analysis; type: cell-based; method in brief: as §3
[11] = biological target: T1, Protein cereblon/Signal transducer and activator of transcription 3; assay: Protac activity at CRBN/STAT3 in human SUDHL1 cells assessed as degradation of STAT3 upto 10 uM incubated for 16 hrs by Western blot analysis; type: cell-based
[12] = biological target: T6, Protein cereblon/Signal transducer and activator of transcription 5A (Homo sapiens) (UniProt P42229+Q96SW2); assay: Protac activity at CRBN/STAT5A in human SUDHL1 cells assessed as degradation of STAT5A at 10 uM incubated for 18 hrs by Western blot analysis; type: cell-based; method in brief: as §3
[13] = biological target: T1, Protein cereblon/Signal transducer and activator of transcription 3; assay: Protac activity at CRBN/STAT3 in human MOLM16 cells assessed as degradation of STAT3 at 1 uM incubated for 4 hrs by Western blot analysis; type: cell-based; method in brief: as §2
[14] = biological target: T7, Protein cereblon/Signal transducer and activator of transcription 6 (Homo sapiens) (UniProt P42226+Q96SW2); assay: Protac activity at CRBN/STAT6 in human SUDHL1 cells assessed as degradation of STAT6 at 10 uM incubated for 18 hrs by Western blot analysis; type: cell-based
Method in brief: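 SU-DHL-1 cells exposed to compound over 0.01–10 μM, or controls at 10 μM, for 18 h. Lysates separated by SDS–PAGE and transferred to PVDF. Membranes blocked 1 h in 5% blocker/TBST, probed with primary then secondary antibodies, and developed by chemiluminescence for STAT1, STAT2, STAT4, STAT5A/B, STAT6 and STAT3.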

[15] = biological target: T2, Signal transducer and activator of transcription 3; assay: Binding affinity to recombinant human His/SUMO-tagged STAT3 (127 to 688 residues) expressed in Escherichia coli Rosetta (DE3) incubated for 1 hr by fluorescence polarization assay
[16] = biological target: T8, Protein cereblon/Signal transducer and activator of transcription 4 (Homo sapiens) (UniProt Q96SW2+Q14765); assay: Protac activity at CRBN/STAT4 in human SUDHL1 cells assessed as degradation of STAT4 at 10 uM incubated for 18 hrs by Western blot analysis; type: cell-based; method in brief: as §3
[17] = biological target: T1, Protein cereblon/Signal transducer and activator of transcription 3; assay: Protac activity at CRBN/STAT3 in human SUDHL1 cells assessed as degradation of phosphorylated STAT3 Y705 upto 10 uM incubated for 16 hrs by Western blot analysis; type: cell-based
[18] = biological target: T8, Protein cereblon/Signal transducer and activator of transcription 4 (Homo sapiens); assay: Protac activity at CRBN/STAT4 in human MOLM16 cells assessed as degradation of STAT4 at 10 uM incubated for 4 hrs by Western blot analysis; type: cell-based; method in brief: as §4
[19] = biological target: T7, Protein cereblon/Signal transducer and activator of transcription 6 (Homo sapiens); assay: Protac activity at CRBN/STAT6 in human MOLM16 cells assessed as degradation of STAT6 at 10 uM incubated for 4 hrs by Western blot analysis; type: cell-based; method in brief: as §4
[20] = biological target: T3, Protein cereblon/Signal transducer and activator of transcription 5B (Homo sapiens); assay: Protac activity at CRBN/STAT5B in human MOLM16 cells assessed as degradation of STAT5B at 10 uM incubated for 4 hrs by Western blot analysis; type: cell-based; method in brief: as §4
[21] = biological target: T4, Protein cereblon/Signal transducer and activator of transcription 2 (Homo sapiens); assay: Protac activity at CRBN/STAT2 in human MOLM16 cells assessed as degradation of STAT2 at 10 uM incubated for 4 hrs by Western blot analysis; type: cell-based; method in brief: as §4
[22] = biological target: T5, Protein cereblon/Signal transducer and activator of transcription 1-alpha/beta (Homo sapiens); assay: Protac activity at CRBN/STAT1 in human MOLM16 cells assessed as degradation of STAT1 at 10 uM incubated for 4 hrs by Western blot analysis; type: cell-based; method in brief: as §4
[23] = biological target: T6, Protein cereblon/Signal transducer and activator of transcription 5A (Homo sapiens); assay: Protac activity at CRBN/STAT5A in human MOLM16 cells assessed as degradation of STAT5A at 10 uM incubated for 4 hrs by Western blot analysis; type: cell-based; method in brief: as §4
[24] = biological target: T1, Protein cereblon/Signal transducer and activator of transcription 3; assay: Protac activity at CRBN/STAT3 in human MOLM16 cells assessed as degradation of STAT3 up to 10 uM incubated for 4 hrs by Western blot analysis; type: cell-based; method in brief: as §2

T8 sequence (Q14765 whole entry, looked up): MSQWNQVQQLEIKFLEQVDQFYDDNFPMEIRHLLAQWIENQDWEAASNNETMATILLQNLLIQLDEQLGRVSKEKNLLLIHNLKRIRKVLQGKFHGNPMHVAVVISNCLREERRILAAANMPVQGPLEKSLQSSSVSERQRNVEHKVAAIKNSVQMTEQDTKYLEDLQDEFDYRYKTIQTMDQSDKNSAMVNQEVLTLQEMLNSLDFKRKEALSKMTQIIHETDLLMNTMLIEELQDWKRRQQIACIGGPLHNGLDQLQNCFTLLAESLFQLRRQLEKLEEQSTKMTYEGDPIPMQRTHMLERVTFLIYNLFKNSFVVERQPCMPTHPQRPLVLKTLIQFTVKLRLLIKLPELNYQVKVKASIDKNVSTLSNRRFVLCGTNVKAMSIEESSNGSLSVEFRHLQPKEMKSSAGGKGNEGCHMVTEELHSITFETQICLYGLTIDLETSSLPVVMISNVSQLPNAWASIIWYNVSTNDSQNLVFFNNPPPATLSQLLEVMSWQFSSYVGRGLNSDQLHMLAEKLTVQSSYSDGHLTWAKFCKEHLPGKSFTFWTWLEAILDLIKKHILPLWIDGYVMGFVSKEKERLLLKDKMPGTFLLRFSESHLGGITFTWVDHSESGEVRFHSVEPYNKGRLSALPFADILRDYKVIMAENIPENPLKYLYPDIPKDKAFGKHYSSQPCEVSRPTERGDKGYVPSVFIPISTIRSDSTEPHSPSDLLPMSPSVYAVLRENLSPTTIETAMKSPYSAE
T8 sequence (Q96SW2 whole entry, looked up): as the sequence (Q96SW2 whole entry) above
T6 sequence (P42229 whole entry, looked up): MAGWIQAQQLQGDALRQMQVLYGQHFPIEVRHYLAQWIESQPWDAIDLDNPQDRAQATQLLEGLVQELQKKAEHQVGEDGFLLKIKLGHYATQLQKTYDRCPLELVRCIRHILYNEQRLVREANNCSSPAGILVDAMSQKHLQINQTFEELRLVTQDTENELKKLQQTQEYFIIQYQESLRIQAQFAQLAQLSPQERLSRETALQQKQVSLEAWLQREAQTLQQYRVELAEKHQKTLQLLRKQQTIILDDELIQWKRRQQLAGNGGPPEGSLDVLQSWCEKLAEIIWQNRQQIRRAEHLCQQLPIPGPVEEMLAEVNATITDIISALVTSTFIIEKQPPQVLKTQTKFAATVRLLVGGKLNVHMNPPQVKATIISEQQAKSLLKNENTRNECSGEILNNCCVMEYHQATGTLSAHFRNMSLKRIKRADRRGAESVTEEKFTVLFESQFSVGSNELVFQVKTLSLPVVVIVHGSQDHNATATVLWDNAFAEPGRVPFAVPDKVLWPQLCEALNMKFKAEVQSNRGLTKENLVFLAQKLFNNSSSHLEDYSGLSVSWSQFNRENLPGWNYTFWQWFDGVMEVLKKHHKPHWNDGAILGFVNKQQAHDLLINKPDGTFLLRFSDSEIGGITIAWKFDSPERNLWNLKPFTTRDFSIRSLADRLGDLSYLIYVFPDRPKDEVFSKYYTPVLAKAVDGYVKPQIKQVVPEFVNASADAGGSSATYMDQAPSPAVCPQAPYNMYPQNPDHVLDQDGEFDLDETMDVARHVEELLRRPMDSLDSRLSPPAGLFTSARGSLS
T6 sequence (Q96SW2 whole entry, looked up): as the sequence (Q96SW2 whole entry) above
T3 sequence (P51692 whole entry, looked up): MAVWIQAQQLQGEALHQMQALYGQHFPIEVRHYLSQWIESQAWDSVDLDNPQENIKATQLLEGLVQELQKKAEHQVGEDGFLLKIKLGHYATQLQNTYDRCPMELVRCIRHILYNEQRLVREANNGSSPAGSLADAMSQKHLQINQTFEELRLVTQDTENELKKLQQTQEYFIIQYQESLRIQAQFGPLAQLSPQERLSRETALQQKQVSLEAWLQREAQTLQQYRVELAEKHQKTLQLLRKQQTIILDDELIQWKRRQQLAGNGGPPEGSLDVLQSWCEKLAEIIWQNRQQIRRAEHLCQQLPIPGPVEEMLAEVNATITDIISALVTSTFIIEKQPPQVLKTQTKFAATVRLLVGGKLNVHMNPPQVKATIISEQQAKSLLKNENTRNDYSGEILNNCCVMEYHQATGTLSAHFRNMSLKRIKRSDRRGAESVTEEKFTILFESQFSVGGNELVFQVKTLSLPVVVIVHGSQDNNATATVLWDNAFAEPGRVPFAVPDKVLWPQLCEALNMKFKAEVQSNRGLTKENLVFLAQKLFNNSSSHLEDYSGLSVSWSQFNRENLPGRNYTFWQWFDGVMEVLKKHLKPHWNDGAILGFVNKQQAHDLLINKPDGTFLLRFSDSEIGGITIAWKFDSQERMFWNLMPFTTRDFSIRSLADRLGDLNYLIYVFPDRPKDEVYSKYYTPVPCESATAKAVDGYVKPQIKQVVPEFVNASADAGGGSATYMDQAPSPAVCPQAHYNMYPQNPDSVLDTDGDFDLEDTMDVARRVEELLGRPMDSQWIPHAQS
T3 sequence (Q96SW2 whole entry, looked up): as the sequence (Q96SW2 whole entry) above
T7 sequence (P42226 2-847 limits assumed): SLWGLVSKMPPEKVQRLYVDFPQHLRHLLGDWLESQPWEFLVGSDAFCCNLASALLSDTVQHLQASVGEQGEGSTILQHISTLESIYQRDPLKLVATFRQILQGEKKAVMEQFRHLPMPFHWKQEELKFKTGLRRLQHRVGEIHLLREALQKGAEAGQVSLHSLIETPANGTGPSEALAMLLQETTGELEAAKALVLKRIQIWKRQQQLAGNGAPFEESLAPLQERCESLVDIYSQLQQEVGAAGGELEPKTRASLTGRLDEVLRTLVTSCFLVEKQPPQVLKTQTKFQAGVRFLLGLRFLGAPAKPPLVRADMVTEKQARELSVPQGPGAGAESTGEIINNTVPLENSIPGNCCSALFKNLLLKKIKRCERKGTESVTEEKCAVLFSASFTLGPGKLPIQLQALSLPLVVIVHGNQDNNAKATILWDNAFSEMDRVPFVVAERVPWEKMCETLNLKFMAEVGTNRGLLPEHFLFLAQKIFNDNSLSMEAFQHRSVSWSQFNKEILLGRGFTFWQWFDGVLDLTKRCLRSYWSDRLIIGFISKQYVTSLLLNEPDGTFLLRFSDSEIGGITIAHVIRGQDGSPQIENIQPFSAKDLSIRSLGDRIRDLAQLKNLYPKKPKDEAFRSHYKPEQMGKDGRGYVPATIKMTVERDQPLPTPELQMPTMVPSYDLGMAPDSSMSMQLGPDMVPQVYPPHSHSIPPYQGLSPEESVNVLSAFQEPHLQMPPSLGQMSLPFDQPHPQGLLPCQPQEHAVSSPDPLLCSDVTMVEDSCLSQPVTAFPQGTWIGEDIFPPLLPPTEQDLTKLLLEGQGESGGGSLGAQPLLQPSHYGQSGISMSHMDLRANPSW
T7 sequence (Q96SW2 whole entry partner): as the sequence (Q96SW2 whole entry) above
T2 sequence (P40763 whole entry): as the sequence (P40763 whole entry) above

Row | SMILES | IC50 (SU-DHL-1) | DC50 [1] | IC50 [2] | DC50 [3] | Activity [5] | Activity [6] | Activity [8] | Activity [9] | Activity [10] | Activity [11] | Activity [12] | Activity [14] | Activity [16] | Activity [17] | Activity [18] | Activity [19] | Activity [20] | Activity [21] | Activity [22] | Activity [23] | also measured
1 | NC(=O)CC[C@H](NC(=O)[C@@H]1CC[C@@H]2CCN(C(=O)NCCCCC#Cc3cccc4c3CN(C3CCC(=O)NC3=O)C4=O)C[C@H](NC(=O)c3cc4cc(C(F)(F)P(=O)(O)O)ccc4[nH]3)C(=O)N21)C(=O)NC(c1ccccc1)c1ccccc1 (stereo not given in full) | 0.43 µM | 0.05 µM | 0.091 µM | 0.011 µM |  |  |  |  |  |  |  |  |  |  |  |  |  |  |  |  | Activity (Mus musculus): Active
2 | NC(=O)CC[C@H](NC(=O)[C@@H]1CC[C@@H]2CCCC[C@H](NC(=O)c3cc4cc(CP(=O)(O)O)ccc4[nH]3)C(=O)N21)C(=O)NCc1ccccc1 |  |  |  |  |  |  |  |  |  |  |  |  |  |  |  |  |  |  |  |  | Ki [4]: 761 nM
3 | CC(=O)N1CC[C@H]2CC[C@@H](C(=O)N[C@@H](CCC(N)=O)C(=O)NC(c3ccccc3)c3ccccc3)N2C(=O)[C@@H](NC(=O)c2cc3cc(C(F)(F)P(=O)(O)O)ccc3[nH]2)C1 | > 10 µM | > 10 µM | 6.45 µM | > 10 µM | inactive | inactive | inactive | inactive | inactive | inactive | inactive | inactive | inactive | inactive | inactive | inactive | inactive | inactive | inactive | inactive | Activity [7]: inactive; Activity [13]: inactive; Ki [15]: 14 nM
4 | CN1C(=O)CCC(N2Cc3c(C#CCCCCCC(=O)N4CC[C@H]5CC[C@@H](C(=O)N[C@@H](CCC(N)=O)C(=O)NC(c6ccccc6)c6ccccc6)N5C(=O)[C@@H](NC(=O)c5cc6cc(C(F)(F)P(=O)(O)O)ccc6[nH]5)C4)cccc3C2=O)C1=O (stereo not given in full) | > 10 µM | > 10 µM | 5.21 µM | > 10 µM | inactive | inactive | inactive | inactive | inactive | inactive | inactive | inactive | inactive | inactive | inactive | inactive | inactive | inactive | inactive | inactive | Activity [24]: 0%
